According to the array DNA melting data of Ke et al. (doi:10.1101/2024.01.08.574731):

How the values were obtained:
[1] = folding enthalpy; higher = less favourable; fluorescence melt of hairpins on a sequencing array, two-state fit; settings: sodium 0.088 M
Method in brief: (§1)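 On a sequenced MiSeq flow cell, library hairpins with annealed Cy3 and quencher oligos were imaged for Cy3 fluorescence in 2.5 °C steps up to 60 °C, in 50 mM Na-HEPES pH 8.0, 25 mM NaCl. Normalisation used pre-quench Cy3 and control constructs. Bootstrapped two-state fits gave melting temperature and folding enthalpy, combined by inverse variance across four replicates and with fitted temperatures raised by 9.35 °C to match UV melts.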

[2] = melting temperature; fluorescence melt of hairpins on a sequencing array, two-state fit, raised by 9.35 °C to match UV melts; settings: sodium 0.088 M
Method in brief: as §1

Sequence	folding enthalpy [1]	Tm [2]
GTAGACGAAAGTCCATAC ((((((....)))..)))	-10.2 kcal/mol	26 °C
GCCATTGGAAACAATGAC (.(((((....))))).)	-19.1 kcal/mol	38.8 °C
GTCAGCGAAAGCTGGAC ((((((....))).)))	-14.4 kcal/mol	53.1 °C
GGCTAGAAATAGCC (((((....)))))	-24.6 kcal/mol	51.5 °C
GTACCCACGAAAGTGTAC (((..(((....))))))	-11.5 kcal/mol	26.2 °C
GCAAAGCGAAAGCCATGC (((..((....))..)))	-12.3 kcal/mol	32.2 °C
GCGTGCGAAAGCACACGC ((((((....)))..)))	-15 kcal/mol	64.5 °C
GTAGTTGGAAACAGCTAC ((((.((....)).))))	-29.4 kcal/mol	42.9 °C
GATCCCTAGCGGGATC ((((((....))))))	-34.5 kcal/mol	59.1 °C
GGTCTTGGAAACAAAACC (((.(((....))).)))	-14.5 kcal/mol	29.6 °C
GGGTGGGAAACCACCC ((((((....))))))	-29.6 kcal/mol	68.2 °C
GATGAACGAAAGTTATC (((.(((....))))))	-11.1 kcal/mol	28.4 °C
GTCTGTCGAAAGACGGAC (((.(((....))).)))	-36.6 kcal/mol	63.2 °C
GCACATGGAAACATGTGC (((((((....)))))))	-43.4 kcal/mol	67.4 °C
GAATACGAAAGTACTTC ((((((....))).)))	-17 kcal/mol	30.2 °C
GTATTGGGAAACCGATAC ((((.((....)).))))	-35.7 kcal/mol	43.6 °C
GATCGCATCGGCGATC ((((((....))))))	-33.6 kcal/mol	68.8 °C
GAGATGGGAAACTGTCTC ((((..(....)..))))	-21.5 kcal/mol	33.2 °C
CGGGTCGGAAACGATCCG (((.(((....))).)))	-45.1 kcal/mol	58 °C
GCCGTCGAAAGACCGGGC ((((((....)))..)))	-22.1 kcal/mol	50.3 °C
GTAAACGGAAACGTTTAC (((((((....)))))))	-47.3 kcal/mol	57.8 °C
GCAATGCGAAAGCAAAGC ((..(((....)))..))	-14.6 kcal/mol	38 °C
CAAGAGAAATCTTG (((((....)))))	-10.5 kcal/mol	31.7 °C
GTTTTTGAAAAAAAAC ((((((....))))))	-27.3 kcal/mol	43.3 °C

Sequence	folding enthalpy [1]	Tm [2]
GATCTTGCGCAAGATC ((((((....))))))	-54.1 kcal/mol	55.5 °C
GTCTTCGGAAACGAAGGC (.(((((....))))).)	-32.9 kcal/mol	53.8 °C
GATCCGAAAACGGATC ((((((....))))))	-37 kcal/mol	52.6 °C
GCGGGTGTCCGC ((((....))))	-22.8 kcal/mol	58.2 °C
GCACTGCGAAAGCAGCGC ((.((((....)))).))	-28.9 kcal/mol	69.1 °C
GATCGGCTTACCGATC ((((((....))))))	-35.4 kcal/mol	57.7 °C
GCACAGCGAAAGCTCGGC ((..(((....)))..))	-15.2 kcal/mol	38.4 °C
GCAAGGCGAAAGCTGTGC (((..((....))..)))	-18.1 kcal/mol	52.8 °C
GAGCACGAAAGTGGGCTC ((((((....)))..)))	-23.5 kcal/mol	54.7 °C
GCCTAGCGAAAGCTGGC (((.(((....))))))	-29.2 kcal/mol	64.8 °C
GATCGACCCATCGATC ((((((....))))))	-44.4 kcal/mol	51.5 °C
GTACCTCGAAAGAGATAC (((.(((....))).)))	-28.3 kcal/mol	38.7 °C
GAAGTAGGAAACTACTCC (.(((((....))))).)	-11.4 kcal/mol	32.5 °C
GATCACTCCGTGATC ((((((...))))))	-44 kcal/mol	59.2 °C
GATCAGGATTCTGATC ((((((....))))))	-38.6 kcal/mol	49.8 °C
GTTCGGCGAAAGCCTAAC (((.(((....))).)))	-19.2 kcal/mol	43 °C
GGCAGAGGAAACTTTGCC ((((.((....)).))))	-35.5 kcal/mol	48.6 °C
GCGAGCATCGC ((((...))))	-21.8 kcal/mol	62.1 °C
GTTTGCGAAAGCATAAAC ((((((....)))..)))	-13 kcal/mol	31.5 °C
GCAGACGAAAGTCGCTGC ((((((....)))..)))	-22.2 kcal/mol	57.6 °C
GTGTGTGGAAACATACAC ((((.((....)).))))	-39.6 kcal/mol	48.6 °C
GACCGCGAAAGCGTCGTC ((((((....)))..)))	-13.5 kcal/mol	53.1 °C
CGCAACGGAAACGTAGCG (((.(((....))).)))	-38 kcal/mol	53.4 °C
GAGCACCGAAAGGTTCTC (((.(((....))).)))	-27.6 kcal/mol	45.8 °C

Sequence	folding enthalpy [1]	Tm [2]
GATTGTGGAAACATGATC (((..((....))..)))	-18 kcal/mol	31.2 °C
GCAACGTCGAAAGACTGC (((..(((....))))))	-20.1 kcal/mol	39.1 °C
GTCGTGGGAAACCATGGC (.(.(((....))).).)	-25.6 kcal/mol	40.6 °C
GATGAGGGAAACCTCGTC ((.((((....)))).))	-22.3 kcal/mol	47.9 °C
GACATGCGAAAGCAAGTC (((.(((....))).)))	-25.5 kcal/mol	53.3 °C
GTATTCGAAAGAATATAC ((((((....)))..)))	-13.8 kcal/mol	33.5 °C
GATCCTATACAGGATC ((((((....))))))	-38.1 kcal/mol	52.4 °C
GCTTAGCGAAAGCTCTGC ((..(((....)))..))	-16.4 kcal/mol	37.8 °C
GAGTTCCGAAAGGACTC (((.(((....))))))	-22.1 kcal/mol	49.2 °C
GCCAAGCGAAAGCATGGC ((((.((....)).))))	-34.9 kcal/mol	67 °C
GACAACGAAAGTTTGGTC ((((((....)))..)))	-16.4 kcal/mol	32.9 °C
GGGTGAGGAAACTCACCC (((((((....)))))))	-33.8 kcal/mol	68.6 °C
TTACTGAAAAGTAA (((((....)))))	-8.68 kcal/mol	26.7 °C
GCTTGTCGAAAGACCAGC (((.(((....))).)))	-26.7 kcal/mol	47.9 °C
GAGCACCCGAAAGGGCTC (((..(((....))))))	-26.7 kcal/mol	48.6 °C
GGGATTGGAAACAGTTCC ((.(.((....)).).))	-16.6 kcal/mol	34.3 °C
GCGTCGCGAAAGCGCAGC ((..(((....)))..))	-19.9 kcal/mol	57.5 °C
GTATCGCGAAAGCGCTAC (((.(((....))).)))	-18.4 kcal/mol	47.9 °C
GCTCGGGGAAACTCGGGC ((.((.(....).)).))	-26 kcal/mol	46.6 °C
GATGAAGGAAACCTCATC (((((.(....).)))))	-24.7 kcal/mol	36.1 °C
GCCTTCGGAAACGAAAGC ((.((((....)))).))	-22 kcal/mol	40.4 °C
GCTCGCGGAAACGCGAAC (.(((((....))))).)	-11.3 kcal/mol	48.9 °C
GTCATTACGAAAGTAGAC (((..(((....))))))	-9.42 kcal/mol	26.7 °C
GACAACGAAAGTTGTC ((((((....))))))	-24.8 kcal/mol	67.9 °C

Sequence	folding enthalpy [1]	Tm [2]
GATCGCGAAAGCGCAATC ((((((....)))..)))	-7.96 kcal/mol	23.1 °C
GATCCTCACAGGATC ((((((...))))))	-27.2 kcal/mol	54 °C
GTAGGGCGAAAGCCTTAC (((.(((....))).)))	-20.2 kcal/mol	50.4 °C
GCGAGATGTCGC ((((....))))	-19.1 kcal/mol	49.4 °C
ATGTAGAAATACAT (((((....)))))	-7.12 kcal/mol	28.2 °C
GGCGTCGAAAGACTCGCC ((((((....)))..)))	-20.6 kcal/mol	50.1 °C
GATCGGGGGACCGATC ((((((....))))))	-36.2 kcal/mol	61.9 °C
GGGTTACGAAAGTACCC (((.(((....))))))	-31.5 kcal/mol	54.3 °C
GGCTCCGAAAGGATAGCC ((((((....)))..)))	-39.5 kcal/mol	52.4 °C
CGTTGCGGAAACGCGACG (((.(((....))).)))	-30.5 kcal/mol	67.4 °C
GCATCGCGAAAGCAGTGC (((..((....))..)))	-18 kcal/mol	52.3 °C
GATCTACATTAGATC ((((((...))))))	-25 kcal/mol	37.5 °C
TTACGGAAACGTAA (((((....)))))	-14.8 kcal/mol	42.1 °C
GATCCGATAGCGGATC ((((((....))))))	-38.9 kcal/mol	54.3 °C
GCTCCGCGAAAGCAGGGC ((.(.((....)).).))	-16 kcal/mol	50.1 °C
GATCAACGAAAGTTATC (((.(((....))))))	-9.84 kcal/mol	25.4 °C
GACCCGGGAAACCGGATC ((.((((....)))).))	-16.3 kcal/mol	43.2 °C
GTGACCGAAAGGTGCCAC ((((((....)))..)))	-12.1 kcal/mol	30.2 °C
GATCTCTTATGAGATC ((((((....))))))	-43.4 kcal/mol	54.1 °C
GATACCGGAAACGGCATC (((.(((....))).)))	-25 kcal/mol	43.8 °C
GTCTGTCGAAAGACTGAC (((.(((....))).)))	-39.4 kcal/mol	54.4 °C
